# hIAP block: human IAP inhibitors, primary screen, biochemical, luminescence, uHTS | purified IAP, CDP-Star luminescence, 30 min | inhibition, % at 10 µM | 330,000 compounds, 0.12% hits;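 active = inhibition reaching a set limit with compound at 10 µM in the primary screen, cut at about 35% in these data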;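 also: plate controls were DMSO wells with enzyme for no effect and no-enzyme buffer wells for full effect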
# Target sequence (P09923 whole entry, looked up): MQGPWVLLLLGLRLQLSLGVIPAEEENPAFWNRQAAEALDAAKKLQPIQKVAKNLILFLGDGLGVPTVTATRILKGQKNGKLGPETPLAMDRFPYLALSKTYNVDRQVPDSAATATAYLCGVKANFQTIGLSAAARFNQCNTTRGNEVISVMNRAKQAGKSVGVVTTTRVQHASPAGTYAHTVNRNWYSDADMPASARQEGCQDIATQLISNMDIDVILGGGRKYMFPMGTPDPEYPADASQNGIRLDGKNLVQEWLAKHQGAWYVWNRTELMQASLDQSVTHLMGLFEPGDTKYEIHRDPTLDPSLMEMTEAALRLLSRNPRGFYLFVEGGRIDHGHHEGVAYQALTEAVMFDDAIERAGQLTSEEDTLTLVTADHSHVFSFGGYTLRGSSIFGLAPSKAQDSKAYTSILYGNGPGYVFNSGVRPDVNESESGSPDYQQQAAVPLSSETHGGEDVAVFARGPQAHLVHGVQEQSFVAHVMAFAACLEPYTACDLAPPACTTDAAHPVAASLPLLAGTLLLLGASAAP
# bIAP activator: bovine intestinal alkaline phosphatase activators, primary screen, biochemical, bovine IAP, CDP-star luminescence; alkaline phosphatase, intestinal [Bos taurus]; activation factor at 20 µM; 200,000 compounds, 0.17% hits; purified bovine IAP, 30 min; hits give high values; fold of DMSO-control signal, blank-subtracted; AID 1016, 2008;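 active = activation factor of 2 or more at 20 µM, a signal rise over negative controls twice the positive control's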
# hIAP act: human IAP activators, primary screen, biochemical, luminescence, uHTS | Intestinal-type alkaline phosphatase (Homo sapiens), P09923 | activation factor at 10 µM | AID 2524, 2010 | 330,000 compounds, 0.16% hits | purified human IAP, CDP-Star luminescence, 30 min; hits give high values; 1 = vehicle-only enzyme, 0 = enzyme-free background;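 active = activation factor of the enzyme at least 2-fold when tested at 20 µM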
# mIAP inh: inhibitors of mouse IAP, primary screen, biochemical, luminescence, uHTS; inhibition, % at 10 µM; intestinal alkaline phosphatase [Mus musculus]; 330,000 compounds, 0.2% hits; purified mouse IAP, CDP-Star luminescence, 30 min;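 active = inhibition of at least 40% at 10 µM in the primary screen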;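 also: plate controls were DMSO with enzyme for no effect and no enzyme wells for full effect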
# bIAP inh: bovine intestinal alkaline phosphatase inhibitors, primary screen, selectivity assay for TNAP inhibitor project, biochemical, bovine IAP, CDP-star luminescence; purified bovine IAP, 30 min; inhibition, % at 20 µM; 190,000 tested, under 10 active; alkaline phosphatase, intestinal [Bos taurus];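 active = over 50% inhibition of intestinal alkaline phosphatase at 20 µM in the single-dose screen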
#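 System: purified bovine intestinal alkaline phosphatase (IAP) enzyme; Input: IAP diluted 1/65,000,000 in the well; Measured by: CDP-star luminescence signal; Compound dosing: 20 µM single dose; Incubation: 30 min reaction at room temperature.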
# mIAP act: activators of mouse IAP, primary screen, biochemical, luminescence, uHTS | muIAP, CDP-Star luminescence, 30 min; hits give high values; 1 = vehicle-only enzyme signal, 0 = enzyme-free wells | AID 2805, 2010 | 330,000 compounds, 0.24% hits | activation factor at 10 µM | intestinal alkaline phosphatase [Mus musculus];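 active = activation factor of at least 2 at 20 µM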
#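 Assay system: mouse IAP enzyme; Reagent: CDP-Star chemiluminescent phosphatase substrate; Compound: DMSO-dissolved test compounds; Incubation: 30 min, room temperature; Technique: luminescence from enzymatic CDP-Star hydrolysis; Controls: DMSO-only wells and no-enzyme negative control.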
# Active calls of the source: *; / = not tested or not shown. Only some compounds are listed: those with a hit (about 0.79% of all), similar ones and a draw of the others.
SMILES,hIAP block,bIAP activator,hIAP act,mIAP inh,bIAP inh,mIAP act
CC1CCC2C(=O)N(c3ccc(C(=O)Oc4cccc5cccnc45)cc3)C(=O)C2C1 (stereo unspecified),-1.0,1,1.01,5.3,-1.4,0.947
Cc1cc2nc(C3CCN(CC4COc5ccccc5O4)CC3)[nH]c2cc1C (stereo unspecified),16.4,4.5*,0.836,-57.8,-349.9,1.58
CCN(CC(=O)N1CCN(Cc2ccccc2)CC1)S(=O)(=O)c1ccc(C)cc1,8.1,/,0.919,-4.5,/,1.04
C=CCN=C(NC#N)SCC(=O)NCc1ccccc1,-14.4,2.2*,1.14,3.8,-124.0,0.962
Cc1noc(C)c1S(=O)(=O)N(C)C[C@H]1Oc2c(cccc2N(C)C)C(=O)N([C@H](C)CO)C[C@@H]1C,-4.1,/,1.04,12.2,/,0.878
Cc1cc(-c2csc(NC(=O)c3ccc(C#N)cc3)n2)c(C)n1Cc1ccco1,1.0,0.9,0.99,41.0*,9.9,0.59
CCCNC(=O)c1ccc2c(c1)C1C3CCC(C3)C1C(c1ccccc1)N2 (stereo unspecified),1.2,2*,0.988,-46.9,-96.2,1.47
COc1ccc(Cl)cc1NC(=O)CN1CCC(n2nnc3cc(C)ccc32)CC1,8.9,5.3*,0.911,-15.2,-434.6,1.15
Cc1ccc(N=C2NC(=O)/C(=C\c3ccco3)S2)cc1,4.0,0.9,0.96,45.4*,9.7,0.546
CC(C(=O)Nc1ncn[nH]1)N1C(=O)c2ccccc2C1=O (stereo unspecified),-25.8,1.1,1.26,-2.7,-12.5,1.03
FC(F)(F)c1ccc(NC(=S)NCc2ccccc2)cc1,-9.8,0.9,1.1,-100.2,12.8,2*
CC(=O)Nc1ccc(NC(=O)Nc2cccc(Cl)c2)cc1,-22.0,/,1.22,-72.6,/,1.73
S=C(NCCSCc1c(Cl)cccc1Cl)Nc1ccccc1,-6.5,0.7,1.06,-148.5,26.2,2.48*
CC(C)(C)c1ccc(C(=O)N2CCN(c3ccc(N4CCOCC4)nn3)CC2)cc1,-10.5,/,1.1,-8.8,/,1.09
CC(C)c1ccc(NC(=O)C(c2ccccc2)N2CC(=O)Nc3ccccc32)cc1 (stereo unspecified),2.9,1.1,0.971,-108.4,-5.1,2.08*
Brc1cc(-c2ccccc2)nc(-c2ccccc2)n1,-5.7,/,1.06,6.0,/,0.94
CC(C)NC(=O)Nc1ccc2c(c1)C(=O)N([C@H](C)CO)C[C@H](C)[C@@H](CN(C)C(=O)Nc1ccc(C(F)(F)F)cc1)O2,-9.8,/,1.1,-131.6,/,2.32*
O=C(CCc1ccccc1Cl)Nc1cccc(S(=O)(=O)N2CCCC2)c1,-19.3,/,1.19,-17.3,/,1.17
O=C(NCCc1cccc(Cl)c1)c1cc2ccccc2oc1=O,-2.8,/,1.03,40.9*,/,0.591
Cc1cc(C)c(C)c(C(=O)CSc2nnc(-c3ccc4[nH]c(C)c(C)c4c3)o2)c1C,6.0,1,0.94,-9.8,2.4,1.1
COc1ccc(NC(=O)Nc2cccc3c2O[C@H](CN(C)S(=O)(=O)c2ccc(OC)cc2)[C@@H](C)CN([C@H](C)CO)C3=O)cc1,-18.2,/,1.18,-5.7,/,1.06
COC(=O)c1c(NC(=O)C(=O)NCC2CCCO2)sc2c1CC(C)(C)OC2 (stereo unspecified),-10.8,/,1.11,8.1,/,0.919
CCC(C)N(C(=O)Cn1nnc2ccccc21)C(C(=O)Nc1ccc(F)cc1)c1cccc(OC)c1 (stereo unspecified),-15.8,1.3,1.16,-130.6,-30.3,2.31*
C[C@@H]1CN([C@@H](C)CO)C(=O)Cc2cc(NC(=O)Nc3cccc4ccccc34)ccc2O[C@@H]1CN(C)S(C)(=O)=O,12.6,/,0.874,-127.0,/,2.27*
COc1cc(OC)cc(C(=O)Nc2ccccc2C(=O)NC2CC2)c1,10.5,/,0.895,-1.4,/,1.01
SMILES,hIAP block,bIAP activator,hIAP act,mIAP inh,bIAP inh,mIAP act
CSc1ccc(/C=N/Nc2nc(C)cc(=O)[nH]2)cc1,-3.6,1.1,1.04,0.3,-12.0,0.997
N#Cc1ccccc1OCC(=O)NC(=O)NCc1ccco1,-19.7,/,1.2,-2.8,/,1.03
CCC(C(=O)NC1CCCC1)N(Cc1cccs1)C(=O)Cn1nnc(-c2ccc(OC)c(OC)c2)n1 (stereo unspecified),-29.1,0.9,1.29,-109.1,6.5,2.09*
O=C(/C=C/c1ccco1)N(c1ccccn1)c1ccccn1,-5.4,1,1.05,45.1*,-0.8,0.549
CNC(=O)N(O)C1N(/N=C/c2ccccc2O)C(=S)SC1(C)C (stereo unspecified),-5.5,/,1.05,4.0,/,0.96
C#CCOCCOCCOCCNc1nc(N2CCN(C(=O)[C@H](Cc3cc4ccccc4[nH]3)n3cc([C@@H](N)C(C)CC)nn3)CC2)nc(N2CCN(C(=O)[C@H](Cc3cc4ccccc4[nH]3)n3cc([C@@H](N)Cc4ccc(O)cc4)nn3)CC2)n1 (stereo partly specified),-10.7,2.2*,1.11,-108.2,-115.9,2.08*
COc1cc(C(=O)N2CCN(C(=O)CC(C)C)CC2)cc(OC)c1OC,-6.6,1,1.07,40.3*,0.5,0.597
Cc1nn(C)c(NC(=O)c2ccccc2Cl)c1Cl,1.1,/,0.989,-0.9,/,1.01
O=C(NC1CCC(O)CC1)c1cccnc1Sc1ccccc1Cl (stereo unspecified),-1.8,/,1.02,2.1,/,0.979
Fc1ccccc1CNC(=S)Nc1cccc(C(F)(F)F)c1,22.5,0.9,0.775,-166.7,10.9,2.67*
COc1ccc(NC(=O)COC(=O)c2cc(Cl)ccc2O)cc1S(=O)(=O)N1CCCCC1,5.5,/,0.945,-5.1,/,1.05
COc1cccc(-c2cnc(NCc3cc(Cl)ccc3O)n2C)c1,21.0,2.2*,0.79,3.9,-117.1,0.961
Cc1ccc(OCCSc2nc(NC(C)C)nc(NC(C)C)n2)cc1,15.9,1,0.841,9.7,-2.2,0.903
Cc1cccc(NC(=O)COC(=O)c2cccs2)c1C,6.0,/,0.94,-3.0,/,1.03
CC[C@H](C)[C@@H](C(=O)NCCCCCCCCCCC(=O)N1CCN(C(=O)OC(C)(C)C)CC1)n1cc(CCCCCNC(=O)OC(C)(C)C)nn1,0.5,/,0.995,-150.4,/,2.5*
C#CCOCCOCCOCCNc1nc(N2CCN(C(=O)CCCCCCCCCCNC(=O)[C@@H](CCSC)n3cc(CCO)nn3)CC2)nc(N2CCN(C(=O)CCCCCCCCCCNC(=O)[C@H](CCSC)n3cc(CCO)nn3)CC2)n1,11.7,/,0.883,-164.0,/,2.64*
CC(=O)c1cccc(NC(=O)NNC(=O)c2ccc(-c3ccccc3)cc2)c1,-13.9,/,1.14,11.3,/,0.887
S=C(NCc1ccccc1)Nc1cccc(Cl)c1,-8.5,0.9,1.08,-127.1,7.5,2.27*
Cc1ccc(NC(=S)NC2CC3CCCC(C2)N3Cc2ccco2)cc1 (stereo unspecified),-7.1,1.1,1.07,-53.0,-11.2,1.53
C[n+]1ccn(CC(=O)c2ccc(Cl)cc2)c1,-4.0,2.5*,1.04,6.9,-148.2,0.931

# From PubChem BioAssay
